Experimental data: ChEMBL document CHEMBL4371072, “Structure-Activity Relationship Studies and Plasmodium Life Cycle Profiling Identifies Pan-Active N-Aryl-3-trifluoromethyl Pyrido[1,2- a]benzimidazoles Which Are Efficacious in an in Vivo Mouse Model of Malaria” (J Med Chem, 2019)

Experiments:
Plasmodium berghei [1] = experiment: Antimalarial activity against liver stage form of luciferase transfected Plasmodium berghei sporozoites infected in human HuH7 cells preincubated with host cells for 1 hr followed by plasmodial infection and measured after 48 hrs by bioluminescence method; format: functional, organism-based; settings: Huh-7
CHO = experiment: Cytotoxicity against CHO cells after 48 hrs by MTT assay; format: cell-based; settings: Cricetulus griseus
[2] = Half life in human liver microsomes at 0.1 uM in presence of NADPH by LC-MS/MS analysis
Plasmodium falciparum [3] = experiment: (§1) Antiplasmodial activity against chloroquine-sensitive asexual blood stage of Plasmodium falciparum NF54 infected in human RBC assessed as reduction in [3H]hypoxanthine incorporation preincubated for 48 hrs followed by [3H]hypoxanthine addition measured after 24 hrs by liquid scintillation counting method; format: functional, organism-based
Summary of the method: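 Asexual blood-stage P. falciparum NF54 assay, run as a modified [3H]-hypoxanthine incorporation assay. Values are the mean of n ≥ 2 assays; determinations differing more than 3-fold were excluded. Chloroquine and artesunate served as controls.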

[4] = Metabolic stability in human liver microsomes assessed as parent compound remaining at 0.1 uM after 30 mins in presence of NADPH by LC-MS/MS analysis
Plasmodium falciparum [5] = experiment: Antiplasmodial activity against chloroquine-sensitive final late stage of Plasmodium falciparum NF54-Mal8p1.16-GFP-Luc gametocytes after 24 hrs by BacTiter-Glo assay; format: functional, organism-based; settings: NF54, 24 h
Summary of the method: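 Late-stage PfNF54 gametocytes produced in vitro; gametocytocidal IC50 via luciferase reporter and ATP bioluminescence platforms; n=3 independent biological replicates in technical triplicates, ± S.E.M.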

[6] = Selectivity index, ratio of IC50 for CHO cells to IC50 for chloroquine-sensitive asexual blood stage of Plasmodium falciparum NF54 infected in human RBC; format: toxicity; settings: Chinese hamster, read-out: Ratio IC50
Summary of the method: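 Selectivity index taken as the ratio of the CHO-cell IC50 to the P. falciparum NF54 IC50.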

[7] = Metabolic stability in Balb/c mouse liver microsomes assessed as parent compound remaining at 0.1 uM after 30 mins in presence of NADPH by LC-MS/MS analysis
[8] = Half life in Balb/c mouse liver microsomes at 0.1 uM in presence of NADPH by LC-MS/MS analysis
Hemozoin = experiment: Inhibition of beta hematin formation after 5 hrs by NP40 detergent-based assay
Plasmodium berghei [9] = experiment: Antimalarial activity against GFP-fused Plasmodium berghei ANKA infected in NMRI mouse assessed as host mean survival time at 30 mg/kg, po administered for 4 consecutive days; format: functional
Summary of the method: (§2)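 NMRI mice infected intravenously with P. berghei; oral treatment at 4, 24, 48 and 72 h post-infection (4 x 50 mg/kg), vehicle to controls; reference drug 4 x 30 mg/kg orally on four consecutive days. Parasitemia compared with untreated controls; mean survival days recorded; cure if no parasitemia 30 days after treatment.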

Plasmodium falciparum [10] = experiment: Ratio of IC50 for late stage of Plasmodium falciparum NF54-Mal8p1.16-GFP-Luc gametocytes to IC50 for early stage of Plasmodium falciparum NF54-PfS16-GFP-Luc gametocytes; format: functional
Plasmodium falciparum [11] = experiment: Ratio of IC50 for early stage of Plasmodium falciparum NF54-PfS16-GFP-Luc gametocytes to IC50 for late stage of Plasmodium falciparum NF54-Mal8p1.16-GFP-Luc gametocytes; format: functional
hERG (KCNH2) [12] = target: T1, hERG (KCNH2) (Homo sapiens, UniProt Q12809); experiment: Inhibition of human ERG expressed in CHO cells assessed as reduction in peak channel current at 10 uM by IonWork patch-clamp electrophysiology method relative to control; format: cell-based; settings: CHO cells expressing human ERG
T1 sequence (Q12809 whole entry): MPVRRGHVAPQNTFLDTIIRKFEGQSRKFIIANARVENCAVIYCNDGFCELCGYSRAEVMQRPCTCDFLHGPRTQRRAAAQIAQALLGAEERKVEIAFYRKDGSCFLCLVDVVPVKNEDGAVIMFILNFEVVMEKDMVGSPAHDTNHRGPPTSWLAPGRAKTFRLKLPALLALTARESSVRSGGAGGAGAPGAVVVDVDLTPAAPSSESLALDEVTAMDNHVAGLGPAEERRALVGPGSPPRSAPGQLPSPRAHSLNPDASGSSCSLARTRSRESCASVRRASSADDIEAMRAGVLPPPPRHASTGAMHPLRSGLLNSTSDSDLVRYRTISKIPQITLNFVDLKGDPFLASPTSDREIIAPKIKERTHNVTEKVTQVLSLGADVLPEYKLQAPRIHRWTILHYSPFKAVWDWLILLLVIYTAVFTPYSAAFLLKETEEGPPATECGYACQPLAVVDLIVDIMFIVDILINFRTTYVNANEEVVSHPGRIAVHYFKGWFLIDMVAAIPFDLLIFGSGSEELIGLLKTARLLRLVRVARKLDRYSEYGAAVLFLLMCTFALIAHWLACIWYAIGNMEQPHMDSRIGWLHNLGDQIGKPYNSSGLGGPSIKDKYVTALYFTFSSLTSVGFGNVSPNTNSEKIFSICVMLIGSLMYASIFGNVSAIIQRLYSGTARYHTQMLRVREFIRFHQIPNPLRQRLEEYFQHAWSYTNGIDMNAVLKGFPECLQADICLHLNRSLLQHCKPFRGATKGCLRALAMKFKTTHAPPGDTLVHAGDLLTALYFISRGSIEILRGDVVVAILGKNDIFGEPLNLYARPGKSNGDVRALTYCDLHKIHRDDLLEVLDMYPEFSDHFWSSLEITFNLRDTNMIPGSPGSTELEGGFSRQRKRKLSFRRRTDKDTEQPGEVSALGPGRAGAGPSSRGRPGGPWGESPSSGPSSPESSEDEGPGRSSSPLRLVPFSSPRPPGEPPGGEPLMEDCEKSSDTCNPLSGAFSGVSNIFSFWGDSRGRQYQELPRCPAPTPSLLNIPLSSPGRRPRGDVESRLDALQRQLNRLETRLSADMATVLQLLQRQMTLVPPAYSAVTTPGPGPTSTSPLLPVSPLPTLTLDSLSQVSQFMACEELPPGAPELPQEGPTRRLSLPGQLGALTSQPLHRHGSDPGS
Summary of the method: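 hERG potassium channel profiled by IonWorks patch-clamp electrophysiology, with 10 μM as the highest concentration tested. Values are the mean of 3 results from experiments run as biological and technical triplicates.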

hERG (KCNH2) [13] = target: T1, hERG (KCNH2); experiment: Inhibition of human ERG expressed in CHO cells assessed as reduction in peak channel current at 0.3 uM by IonWork patch-clamp electrophysiology method relative to control; format: cell-based; settings: CHO cells expressing human ERG
[14] = target: Voltage-gated inwardly rectifying potassium channel KCNH2 (Homo sapiens, UniProt Q12809); experiment: Inhibition of human ERG expressed in CHO cells assessed as reduction in peak channel current by IonWork patch-clamp electrophysiology method; format: cell-based
Chain of Voltage-gated inwardly rectifying potassium channel KCNH2 (Q12809 whole entry): as above

Plasmodium falciparum [15] = experiment: as §1, with “chloroquine-resistant” for “chloroquine-sensitive”, “K1” for “NF54”; format: functional, organism-based
Summary of the method: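 Asexual blood-stage P. falciparum K1 (multidrug resistant) screened by modified [3H]-hypoxanthine incorporation assay; IC50 as mean of n ≥ 2 assays, replicates differing above 3-fold excluded; chloroquine and artesunate controls.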

[16] = Resistance index, ratio of IC50 for chloroquine-resistant asexual blood stage of Plasmodium falciparum K1 infected in human RBC to IC50 for chloroquine-sensitive asexual blood stage of Plasmodium falciparum NF54 infected in human RBC; format: functional
[17] = Solubility of the compound; format: physicochemical
[18] = AUC (0 to infinity) in C57B1/6 mouse at 20 mg/kg, po by LC-MS/MS analysis; format: ADME, organism-based; design: dose 20 mg/kg, time infinity, route oral; settings: in vivo
Summary of the method: (§3)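 Mouse oral PK: C57B1/6 mice (n=3) dosed orally at 20 mg/kg. Blood concentrations followed over time; values are means of 3 mice.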

[19] = Clearance in C57B1/6 mouse at 2 mg/kg, iv by LC-MS/MS analysis; format: ADME, organism-based; settings: in vivo
Summary of the method: (§4)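 Mouse IV PK: C57B1/6 mice (n=2) given 2 mg/kg intravenously as a solution in dimethylacetamide, polyethylene glycol and propylene glycol/ethanol (4:1) at ratio 1:3:6. Blood concentrations followed over time; values are means of 2 mice.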

[20] = Oral bioavailability in C57B1/6 mouse at 20 mg/kg by LC-MS/MS analysis; format: ADME, organism-based; settings: in vivo
Summary of the method: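 Oral bioavailability from C57B1/6 mice dosed 20 mg/kg orally (n=3), referenced to a separate intravenous set at 2 mg/kg (n=2) formulated in dimethylacetamide/polyethylene glycol/propylene glycol–ethanol (4:1), ratio 1:3:6.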

[21] = Cmax in C57B1/6 mouse at 20 mg/kg, po by LC-MS/MS analysis; format: ADME, organism-based; design: dose 20 mg/kg, route oral; settings: in vivo; summary of the method: as §3
[22] = Tmax in C57B1/6 mouse at 20 mg/kg, po by LC-MS/MS analysis; format: ADME, organism-based; settings: in vivo; summary of the method: as §3
[23] = Time at which blood concentration stays above in vitro antiplasmodial Plasmodium falciparum NF54 IC50 in C57B1/6 mouse at 20 mg/kg, po; format: ADME, organism-based; settings: in vivo
[24] = Half life in C57B1/6 mouse at 20 mg/kg, po by LC-MS/MS analysis; format: ADME, organism-based; settings: in vivo; summary of the method: as §3
Plasmodium berghei [25] = experiment: Antimalarial activity against GFP-fused Plasmodium berghei ANKA infected in NMRI mouse assessed as host mean survival time at 50 mg/kg, po administered consecutively at 4, 24, 48 and 72 hrs post infection; format: functional; summary of the method: as §2
[26] = AUC (0 to infinity) in C57B1/6 mouse at 2 mg/kg, iv by LC-MS/MS analysis; format: ADME, organism-based; design: dose 2 mg/kg, route intravenous, time infinity; settings: in vivo; summary of the method: as §4
[27] = Half life in C57B1/6 mouse at 2 mg/kg, iv by LC-MS/MS analysis; format: ADME, organism-based; settings: in vivo; summary of the method: as §4
Plasmodium berghei [28] = experiment: Antimalarial activity against GFP-fused Plasmodium berghei ANKA infected in NMRI mouse assessed as inhibition of parasitemia at 50 mg/kg, po administered consecutively at 4, 24, 48 and 72 hrs post infection by flow cytometry relative to control; format: functional
Summary of the method: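 NMRI mice infected intravenously with P. berghei; oral treatment at 50 mg/kg given 4, 24, 48 and 72 h post-infection (4 x 50 mg/kg). Control mice received vehicle only. Parasitemia of treated animals compared with that of untreated controls. Mice counted as cured if no parasitemia was detected 30 days after treatment.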

[29] = Lipophilicity, log D of the compound; format: physicochemical; settings: octanol/water
Summary of the method: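 LogD computed with ChemDraw 16.0.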

[30] = Volume of distribution in C57B1/6 mouse at 2 mg/kg, iv by LC-MS/MS analysis; format: ADME, organism-based; settings: in vivo; summary of the method: as §4
[31] = Ratio of Cmax in C57B1/6 mouse at 20 mg/kg, po to IC50 for chloroquine-sensitive asexual blood stage of Plasmodium falciparum NF54 infected in human RBC; format: ADME, organism-based; settings: in vivo

SMILES	IC50 (Plasmodium berghei [1]) [nM]	IC50 (CHO) [nM]	half-life at 0.1 µM ([2]; liver microsomes) [h]	IC50 (Plasmodium falciparum [3]) [nM]	remaining at 0.5 h, 0.1 µM ([4]; liver microsomes) [%]	IC50 (Plasmodium falciparum [5]) [nM]	selectivity ratio [6]	remaining at 0.5 h, 0.1 µM ([7]; liver microsomes) [%]	half-life at 0.1 µM ([8]; liver microsomes) [h]	inhibition at 10 µM (hERG (KCNH2) [12]) [%]	inhibition at 0.3 µM (hERG (KCNH2) [13]) [%]	IC50 [14] [nM]	IC50 (Plasmodium falciparum [15]) [nM]	Ratio IC50 [16]	further results
N#Cc1c(C(F)(F)F)cc(NCc2ccc(OC(F)(F)F)cc2)n2c1nc1cc(Cl)c(Cl)cc12	190	5020	> 2.5	440	> 99	210	11	82	1.75						
CCN(CC)CCCC(C)Nc1ccnc2cc(Cl)ccc12 (stereo not drawn) [CHLOROQUINE]															IC50 (Hemozoin): 18000 nM; MST (Plasmodium berghei [9]): 21 days
Cc1ccc(CNc2cc(C(F)(F)F)c(C#N)c3nc4cc(Cl)c(Cl)cc4n23)cc1		6060		400		600	15								Ratio IC50 (Plasmodium falciparum [10]): 6; half-life at 0.1 µM ([2]; microsomes): > 2.5 h; remaining at 0.5 h, 0.1 µM ([4]; microsomes): 91%; remaining at 0.5 h, 0.1 µM ([7]; microsomes): 69%; Ratio IC50 (Plasmodium falciparum [11]): 0.2; half-life at 0.1 µM ([8]; microsomes): 0.933 h
N#Cc1c(C(F)(F)F)cc(NCc2cccs2)n2c1nc1cc(Cl)c(Cl)cc12	140	8480		310		1670	27			< 40	6.13	> 10000	140	0.45	
N#Cc1c(C(F)(F)F)cc(Nc2ccc(OC(F)(F)F)cc2)n2c1nc1ccccc12	110	17600	> 2.5	170	> 99	3320	103	> 99	> 2.5	< 40	7.51	> 10000	150	0.88	solubility [17]: < 5 µM; AUC [18]: 19.4 µM·h; clearance [19]: 0.97 mL/min/kg; bioavailability [20]: 2%; Cmax [21]: 1100 nM; Tmax [22]: 5 h; Time [23]: > 20 h; half-life [24]: 7.86 h; MST (Plasmodium berghei [25]): 12 days; AUC [26]: 79.6 µM·h; half-life [27]: 11.4 h; inhibition in vivo at 50 mg/kg (Plasmodium berghei [28]): 98%; logD [29]: 5.34; Vd [30]: 0.9 L/kg; Ratio [31]: 6
N#Cc1c(C(F)(F)F)cc(NCc2cccc(F)c2)n2c1nc1cc(Cl)c(Cl)cc12	70	7030		190		270	37			< 40	6.53	> 10000	150	0.79	Ratio IC50 (Plasmodium falciparum [10]): 0.5; half-life at 0.1 µM ([2]; microsomes): > 2.5 h; remaining at 0.5 h, 0.1 µM ([4]; microsomes): 100%; remaining at 0.5 h, 0.1 µM ([7]; microsomes): 84%; Ratio IC50 (Plasmodium falciparum [11]): 1.2; half-life at 0.1 µM ([8]; microsomes): 1.98 h
N#Cc1c(C(F)(F)F)cc(NCc2ccco2)n2c1nc1cc(Cl)c(Cl)cc12	60	4840	> 2.5	440	100	2000	10	66	0.833	< 40	6.82	> 10000	230	0.52	
N#Cc1c(C(F)(F)F)cc(NCc2ccccc2F)n2c1nc1cc(Cl)c(Cl)cc12	50	4300	> 2.5	170	97	370	25	84	1.98	< 40	5.49	> 10000	140	0.82	solubility [17]: < 5 µM; MST (Plasmodium berghei [25]): 14 days; inhibition in vivo at 50 mg/kg (Plasmodium berghei [28]): 99.9%; logD [29]: 4.16
